The nature of data set [1]: Chemical stability of the compound in aqueous phosphate buffered saline assessed as half life at pH 7.4 in presence of 4 mM glutathione. Format: physicochemical. Particulars: gsh.
Data set [2] has as its system NCI-H1703. Kind of data set: Antiproliferative activity against human NCI-H1703 cells after 72 hrs by MTT assay. It is filed as functional, cell-based. As to conditions: NCI-H1703, 72 h. The gist of the method:
(§1)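 Compounds (10 mM DMSO stocks, final DMSO ≤0.1%) added at increasing concentrations in PBS, incubated 72 h at 37 °C. MTT read-out, six repeats per concentration, at least two independent experiments.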

Data set [3] relates to NCI-H441. Description: Antiproliferative activity against human NCI-H441 cells after 72 hrs by MTT assay. It is filed as functional, cell-based. As to conditions: NCI-H441, 72 h. In short, it runs like this:
as §1

Data set [4] in a line: Antiproliferative activity against human NCI-H1373 cells after 72 hrs by MTT assay. Format: functional, cell-based. Particulars: NCI-H1373, 72 h. In short, it runs like this: as §1
Data set [5] has as its system NCI-H2122. Description: Antiproliferative activity against human NCI-H2122 cells after 72 hrs by MTT assay. It is filed as functional, cell-based. Particulars: NCI-H2122, 72 h. The gist of the method: as §1
A short description of data set [6]: Antiproliferative activity against human NCI-H1944 cells after 72 hrs by MTT assay. Format: functional, cell-based. Particulars: NCI-H1944, 72 h. In short, it runs like this: as §1
Data set [7] can be described thus: Activation of JNK phosphorylation at Thr183 and Tyr185 in human NCI-H1703 cells at 1 uM within 30 mins by Western blot analysis. It is filed as cell-based.
Data set [8] concerns NCI-H1703. Description: Antitumor activity against human NCI-H1703 cells xenografted in athymic NCr nu/nu Charles river mouse assessed as reduction of tumor growth at 8 umol/kg, iv administered 3 times a week for 3 weeks relative to vehicle treated control. It is filed as functional, organism-based. The gist of the method: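 H1703 xenografts (5×10^6 cells s.c., flank) in 7-week-old female athymic NCr-nu/nu mice, treated from tumor size ≥2×2×2 mm. Dosing i.v. (tail vein) three times weekly for 3 weeks in 2.25% P-123/PBS. Mice killed 2 h after the last dose; tumors excised and weighed. 13–15 mice/group; Mann-Whitney test against vehicle.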

For data set [9], the system named is Mus musculus. Kind of data set: Toxicity in human NCI-H1703 cells xenografted athymic NCr nu/nu Charles river mouse assessed as change in body weight at 8 umol/kg, iv administered 3 times a week for 3 weeks (reference value: 22.2 +/- 0.4g). Format: organism-based. Particulars: in vivo, 504 h. In short, it runs like this: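 Xenografted female athymic NCr-nu/nu mice (H1703, 5×10^6 cells s.c.) dosed i.v. three times weekly for 3 weeks in 2.25% P-123/PBS vehicle. Body weights recorded before each injection and compared with vehicle-treated controls at start and end.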

The nature of data set [10]: Activation of JNK phosphorylation in human NCI-H1703 cells assessed as increase in ATF3 protein level at 1 uM within 2 hrs by Western blot analysis. Format: cell-based.
Data set [11] is described as follows: Activation of JNK phosphorylation in human NCI-H1703 cells assessed as increase in ATF3 protein level at 1 uM by Western blot analysis. Format: cell-based.
Data set [12] deals with NCI-H1703. Kind of data set: Induction of apoptosis in human NCI-H1703 cells assessed as PARP cleavage after 1 to 6 hrs by Western blot analysis. Format: functional, cell-based.
In data set [13] the test system is NCI-H1703. Description: Induction of apoptosis in human NCI-H1703 cells assessed as caspase 3 activation after 1 to 6 hrs by Western blot analysis. Format: functional, cell-based.
Data set [14] deals with NCI-H1703. Kind of data set: Induction of apoptosis in human NCI-H1703 cells assessed as caspase 7 activation after 1 to 6 hrs by Western blot analysis. It is filed as functional, cell-based.
The subject of data set [15] is NCI-H1703. Description: Antitumor activity against human NCI-H1703 cells xenografted in NCr nu/nu Charles river mouse assessed as tissue death in tumor at 8 umol/kg, iv administered 3 times a week for 3 weeks by H and E staining method relative to control. It is filed as functional, organism-based. The gist of the method: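 Female athymic NCr-nu/nu mice, 7 weeks old, received 5×10^6 H1703 cells s.c. in the flank. Once tumors reached ≥2×2×2 mm, dosing was i.v. by tail vein three times weekly for 3 weeks in 2.25% P-123/PBS vehicle. Tumors excised 2 h after the last dose, H&E stained, and scored for areas of cell death against vehicle controls.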

Data set [16] has as its system Mus musculus. Description: Induction of JNK phosphorylation in human NCI-H1703 cells xenografted NCr nu/nu Charles river mouse tumor at 8 umol/kg, iv administered 3 times a week for 3 weeks by immunohistochemical analysis. It is filed as functional, organism-based. In short, it runs like this:
(§2)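 H1703 xenografts in female athymic NCr-nu/nu mice, dosed i.v. three times weekly for 3 weeks in 2.25% P-123/PBS. Tumors taken 2 h after the last dose were immunostained for phospho-SAPK/JNK and ATF3. Intensity graded negative, very weak, weak, moderate or strong.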

In data set [17] the test system is Mus musculus. Kind of data set: Induction of JNK phosphorylation in human NCI-H1703 cells xenografted NCr nu/nu Charles river mouse tumor assessed as increase in ATF3 protein level at 8 umol/kg, iv administered 3 times a week for 3 weeks by immunohistochemical analysis. Format: functional, organism-based. The gist of the method: as §2

Each structure is given as a SMILES string. pIC50: −log10 of the molar value. The source made the active and inactive calls. No cut-off for these calls is given here.

This is an account of results in ChEMBL document CHEMBL1914422, “Activation of the c-Jun N-terminal kinase/activating transcription factor 3 (ATF3) pathway characterizes effective arylated diazeniumdiolate-based nitric oxide-releasing anticancer prodrugs” (J Med Chem, 2011).

As for `CCOC(=O)N1CCCN(/[N+]([O-])=N/Oc2cc(C)c([N+](=O)[O-])cc2[N+](=O)[O-])CC1`, the t1/2 in data set [1] stood at 25.7 min. Moreover, the pIC50 is 5.78 in data set [2]; 5.69 in data set [3]; 5.52 in [4]; 5.00 in [5]; < 5.00 in data set [6]. Also, the outcome in [7] was inactive.
On to `CCOC(=O)N1CCN(/[N+]([O-])=N/Oc2cc(OC)c([N+](=O)[O-])cc2[N+](=O)[O-])CC1`, for which the t1/2 in [1] is on record as 38.6 min. For the same molecule, the pIC50 in data set [2] was 5.80; in [3], 5.60; in data set [4], 5.68; in [5], 5.24; in [6], < 5.00. Besides, the outcome in data set [7] was inactive.
Take `CCOC(=O)N1CCN(/[N+]([O-])=N/Oc2cc(C)c([N+](=O)[O-])cc2[N+](=O)[O-])CC1`: the t1/2 in data set [1] turned out to be 71.5 min. Moreover, the pIC50 in [2] was 6.01; in data set [3], 5.79; in [4] it was 5.73; in [5], 5.15; in data set [6], < 5.00. Moreover, the “growth inhibition (GI)” value in data set [8] was “inactive”. The Activity in data set [9] was 24.5 g. Besides, the outcome in [7], in [10], in [11], in [12], in [13] and in [14] was inactive. The result in data set [15], in data set [16] and in data set [17] was inactive.
`CCOC(=O)N1CCCN(/[N+]([O-])=N/Oc2cc(OC)c([N+](=O)[O-])cc2[N+](=O)[O-])CC1`: in data set [1], the t1/2 worked out at 59.6 min. Besides, the pIC50 in data set [2] was 5.74; in data set [3] it was 5.50; in [4] it was 5.51; in data set [5] it was 5.00; in data set [6] it was < 5.00. The result in [7] was inactive.
